Experimental data pooled from the literature.
Lines come from different studies, so protocols differ.
Target: Serine/threonine-protein kinase OSR1 (OXSR1, Homo sapiens, UniProt O95747)

With `O=C(NS(=O)(=O)c1ccc(NCC2CCOCC2)c([N+](=O)[O-])c1)c1ccc(N2CCN(Cc3ccc(C(F)(F)F)cc3-c3ccc(Cl)cc3)CC2)cc1Oc1cnc2[nH]ccc2c1` the remaining binding was 83% (cell-free assay; competition with immobilised ligand; 1 µM).
With `Cn1c2c(c3ccc(Cl)c(Cl)c31)C(C#N)C1(CCCC1)NC2=O` (centres unmarked) the ΔTm was -0.1 °C (thermal stability; DSF; 10 µM).
`O=C1NC(c2ccccn2)Sc2ccccc21` (centres unmarked) gave a remaining binding of 100% (cell-free assay; competition with immobilised ligand; 1 µM).
For `Cn1c2c(Cl)c(Cl)ccc2c2cc(N)[nH]c(=O)c21`, the ΔTm was -0.2 °C (thermal stability; DSF; 10 µM).
`COc1cc(/C=C/C(=O)CC(=O)/C=C/c2ccc(O)c(OC)c2)ccc1O` has an activity vs control of 104% (enzyme activity; inhibitor; 1 µM).
`CCC1(CC)NC(=O)c2c(c3ccc(Cl)c(Cl)c3n2C)C1C#N` (centres unmarked) gave a ΔTm of -0.3 °C (thermal stability; DSF; 10 µM).
With `FC(F)(F)Oc1cccc(-c2cnc3ccc(-c4ccncc4)nn23)c1` the activity vs control was 97% (enzyme activity; inhibitor; radiometric; 1 µM).
The remaining activity of `O=C(Nc1cnn(-c2csc(C(=O)NC3COC3)c2)c1)Nc1c(F)cccc1Cl` is reported as 96.5% (enzyme activity; inhibitor; 5 µM).
For `CN1CCC2(CC1)NC(=O)c1c(c3ccc(Cl)c(Cl)c3n1C)C2C#N` (racemic), the ΔTm was -0.3 °C (thermal stability; DSF; 10 µM).
For `COc1cccc2c(NCc3ccccc3)nc(-n3c(N)nc4ccccc43)nc12`, the inhibition was -6.6% (target engagement in cells; inhibitor; chemoproteomics; 20 mM).
For `N#CCCc1ccc2c(c1)-c1[nH]c3ccc([N+](=O)[O-])cc3c1CC(=O)N2`, the remaining signal was 94.6% (cell-free assay; 0.5 µM).
The remaining binding of `O=C(O)c1cc(-c2ccc(C3CCNCC3)cc2)c2ccc(-c3ccc(C(F)(F)F)cc3)cc2c1` is reported as 100% (cell-free assay; competition with immobilised ligand; 1 µM).
`O=C1Nc2ccc(Cl)cc2C1=Cc1cc(Cl)c(O)c(Cl)c1` has a remaining signal of 91.6% (cell-free assay; 0.5 µM).
For `Cc1c(NC(=O)c2cc(C(N)=O)nc3cc(F)ccc23)c(C(F)(F)F)nn1Cc1ccc(C(C)(C)C)cc1`, the remaining binding was 100% (cell-free assay; competition with immobilised ligand; 1 µM).
`CC(C)(O)[C@H]1CC[C@H](Nc2ccc3ncc(-c4cccc(C(F)(F)F)c4)n3n2)CC1` has a remaining activity of 102% (enzyme activity; inhibitor; 1 µM).
The remaining binding of `COc1ccc2c(O[C@@H]3C[C@H]4C(=O)N[C@]5(C(=O)O)CC5/C=C\CCCCC[C@H](NC(=O)OC5CCCC5)C(=O)N4C3)cc(-c3csc(NC(=O)C(C)C)n3)nc2c1C` (some centres unmarked) is reported as 82% (cell-free assay; competition with immobilised ligand; 1 µM).
With `Nc1ncnc2occ(-c3ccc(NC(=O)Nc4cc(C(F)(F)F)ccc4F)cc3)c12` the remaining signal was 9.5% (cell-free assay; inhibitor; 20 µM).
